Measured values: ChEMBL document CHEMBL4414545, “Beta-Glucuronidase Catalyzes Deconjugation and Activation of Curcumin-Glucuronide in Bone” (J Nat Prod, 2019)

Tests used:
[1] = Drug concentration in C3H/HeJ mouse exhibiting decrease in GUSB activity assessed as level of aglycone curcumin in bone marrow at 500 mg/kg administered via oral gavage measured after 30 mins by LC-MS analysis; assay type: ADME, organism-based; details: in vivo, 0.5 h, read-out: Ct
Summary of the method: (§1)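 Oral gavage of curcumin, 500 mg/kg in DMSO, to C57BL/6J or C3H/HeJ mice, n=3–4/group. Serum and marrow were taken 30 min post-dose. Marrow pellets from leg centrifugation were resuspended in 50 mM sodium acetate pH 5 and kept 2 h on ice; supernatants were used. Aglycone curcumin and curcumin-glucuronide were quantified by LC/MS, with marrow values adjusted to pellet volume.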

[2] = Drug metabolism in C3H/HeJ mouse exhibiting decrease in GUSB activity assessed as level of curcumin-glucuronide in bone marrow at 500 mg/kg administered via oral gavage measured after 30 mins by LC-MS analysis; assay type: ADME, organism-based; details: read-out: Ct, in vivo, 0.5 h; summary of the method: as §1
[3] = test system: RAW264.7; experiment: Inhibition of RANKL-induced osteoclastogenesis in murine RAW264.7 cells assessed as formation of TRAP positive multinucleated osteoclasts pretreated for 4 hrs followed by RANKL addition measured after 72 hrs; assay type: functional, cell-based; details: Mus musculus
Summary of the method: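 RAW 264.7 cells, used within 10 passages, were seeded at 5×10^3/well in DMEM with 10% FBS and allowed to adhere overnight at 37°C. Cells were pretreated 4 h with aglycone curcumin or curcumin-glucuronide, then given RANKL (50 ng/mL final) for 72 h. TRAP-positive multinucleated osteoclasts were counted, n=4/group.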

[4] = test system: RAW264.7; experiment: Cytotoxicity against murine RAW264.7 cells assessed as effect on cell viability at 3 uM; assay type: cell-based; details: mouse, raw264.7, 3 µM
[5] = Half-life in C57BL/6J mouse serum at 500 mg/kg administered via oral gavage measured after 30 mins by LC-MS analysis; assay type: ADME, organism-based; details: in vivo, 0.5 h
Summary of the method: (§2)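 Female 4-week C57BL/6J mice given a single oral gavage of curcumin, 500 mg/kg in DMSO. Serum and bone marrow were collected under isoflurane at the indicated times up to 48 h, n=4/group. Total curcumin (aglycone plus glucuronide) was measured by LC/MS with d6-curcumin standards. PK parameters came from noncompartmental analysis after extravascular dosing.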

[6] = Half-life in C57BL/6J mouse bone marrow at 500 mg/kg administered via oral gavage measured after 30 mins by LC-MS analysis; assay type: ADME, organism-based; details: in vivo, 0.5 h; summary of the method: as §2
[7] = Tmax in C57BL/6J mouse serum at 500 mg/kg administered via oral gavage measured after 30 mins by LC-MS analysis; assay type: ADME, organism-based; summary of the method: as §2
[8] = Tmax in C57BL/6J mouse bone marrow at 500 mg/kg administered via oral gavage measured after 30 mins by LC-MS analysis; assay type: ADME, organism-based; summary of the method: as §2
[9] = Cmax in C57BL/6J mouse serum at 500 mg/kg administered via oral gavage measured after 30 mins by LC-MS analysis; assay type: ADME, organism-based; set-up: dose 500 mg/kg, route oral; summary of the method: as §2
[10] = Cmax in C57BL/6J mouse bone marrow at 500 mg/kg administered via oral gavage measured after 30 mins by LC-MS analysis; assay type: ADME, organism-based; set-up: dose 500 mg/kg, route oral; summary of the method: as §2
[11] = AUC (0 to 48 hrs) in C57BL/6J mouse serum at 500 mg/kg administered via oral gavage measured after 30 mins by LC-MS analysis; assay type: ADME, organism-based; set-up: time < 48 hr, dose 500 mg/kg, route oral; summary of the method: as §2
[12] = AUC (0 to 48 hrs) in C57BL/6J mouse bone marrow at 500 mg/kg administered via oral gavage measured after 30 mins by LC-MS analysis; assay type: ADME, organism-based; set-up: time < 48 hr, dose 500 mg/kg, route oral; summary of the method: as §2
[13] = AUC (0 to infinity) in C57BL/6J mouse serum at 500 mg/kg administered via oral gavage measured after 30 mins by LC-MS analysis; assay type: ADME, organism-based; set-up: dose 500 mg/kg, route oral, time infinity; summary of the method: as §2
[14] = AUC (0 to infinity) in C57BL/6J mouse bone marrow at 500 mg/kg administered via oral gavage measured after 30 mins by LC-MS analysis; assay type: ADME, organism-based; set-up: dose 500 mg/kg, route oral, time infinity; summary of the method: as §2
[15] = Ratio of AUC (0 to 48 hrs) in C57BL/6J mouse serum to AUC (0 to 48 hrs) in C57BL/6J mouse bone marrow at 500 mg/kg administered via oral gavage; assay type: ADME, organism-based; details: in vivo
[16] = Ratio of AUC (0 to infinity) in C57BL/6J mouse serum to AUC (0 to infinity) in C57BL/6J mouse bone marrow at 500 mg/kg administered via oral gavage; assay type: ADME, organism-based; details: in vivo
[17] = Ratio of drug concentration in C57BL/6J mouse bone marrow to drug concentration in C57BL/6J mouse serum; assay type: ADME
[18] = Prodrug conversion in C57BL/6J mouse serum assessed as effect on aglycone curcumin level at 500 mg/kg administered via oral gavage incubated for 30 mins followed by resuspension in sodium acetate buffer at pH 5 measured after 2 hrs in presence of saccharolactone by LC-MS analysis; assay type: ADME, organism-based; details: in vivo, pH 5, 500 mg/kg
[19] = Prodrug conversion in C57BL/6J mouse bone marrow assessed as beta-glucuronidase mediated effect on aglycone curcumin level at 500 mg/kg administered via oral gavage incubated for 30 mins followed by resuspension in sodium acetate buffer at pH 5 measured after 2 hrs in presence of saccharolactone by LC-MS analysis; assay type: ADME, organism-based; details: in vivo, pH 5, 500 mg/kg
Summary of the method: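 C57BL/6J mice were gavaged with curcumin at 500 mg/kg, and marrow was harvested 30 min later. Marrow was resuspended in 50 mM sodium acetate pH 5 with or without 10 mM saccharolactone, or mice received saccharolactone 1 g/kg ip in saline 1 h before curcumin. Suspensions were kept 2 h on ice, and aglycone curcumin (% of total) was measured by LC/MS, n=3–4/group.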

[20] = Drug metabolism in C57BL/6J mouse assessed as level of curcumin-glucuronide in serum at 500 mg/kg administered via oral gavage measured after 30 mins by LC-MS analysis; assay type: ADME, organism-based; details: in vivo, 0.5 h, read-out: Ct; summary of the method: as §1
[21] = Drug metabolism in C57BL/6J mouse assessed as level of curcumin-glucuronide in bone marrow at 500 mg/kg administered via oral gavage measured after 30 mins by LC-MS analysis; assay type: ADME, organism-based; details: in vivo, 0.5 h, read-out: Ct; summary of the method: as §1
[22] = Drug concentration in C57BL/6J mouse assessed as level of aglycone curcumin in serum at 500 mg/kg administered via oral gavage measured after 30 mins by LC-MS analysis; assay type: ADME, organism-based; details: in vivo, 0.5 h, read-out: Ct; summary of the method: as §1
[23] = Drug concentration in C57BL/6J mouse assessed as level of aglycone curcumin in bone marrow at 500 mg/kg administered via oral gavage measured after 30 mins by LC-MS analysis; assay type: ADME, organism-based; details: in vivo, 0.5 h, read-out: Ct; summary of the method: as §1
[24] = Drug metabolism in C3H/HeJ mouse exhibiting decrease in GUSB activity assessed as level of curcumin-glucuronide in serum at 500 mg/kg administered via oral gavage measured after 30 mins by LC-MS analysis; assay type: ADME, organism-based; details: in vivo, 0.5 h, read-out: Ct; summary of the method: as §1
[25] = Drug metabolism in C57BL/6J mouse assessed as level of curcumin-glucuronide in serum at 100 mg/kg, ip measured after 20 mins by LC-MS analysis; assay type: ADME, organism-based; details: in vivo, read-out: Ct
Summary of the method: (§3)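 Curcumin at 100 mg/kg in DMSO was given ip to 15-week C57BL/6J, C3H/HeJ or mps/mps (GUSB-null) mice, n=3–4/group. Serum and marrow were harvested 20 min later. Marrow was resuspended in 50 mM sodium acetate pH 5 for 2 h on ice. Aglycone and glucuronidated curcumin were measured by LC/MS, with marrow values corrected to the original pellet volume.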

[26] = Drug metabolism in C57BL/6J mouse assessed as level of curcumin-glucuronide in bone marrow at 100 mg/kg, ip measured after 20 mins by LC-MS analysis; assay type: ADME, organism-based; details: in vivo, read-out: Ct; summary of the method: as §3
[27] = Drug concentration in C57BL/6J mouse assessed as level of aglycone curcumin in serum at 100 mg/kg, ip measured after 20 mins by LC-MS analysis; assay type: ADME, organism-based; details: in vivo, read-out: Ct; summary of the method: as §3
[28] = Drug concentration in C57BL/6J mouse assessed as level of aglycone curcumin in bone marrow at 100 mg/kg, ip measured after 20 mins by LC-MS analysis; assay type: ADME, organism-based; details: in vivo, read-out: Ct; summary of the method: as §3
[29] = Drug metabolism in C3H/HeJ mouse exhibiting decrease in GUSB activity assessed as level of curcumin-glucuronide in serum at 100 mg/kg, ip measured after 20 mins by LC-MS analysis; assay type: ADME, organism-based; details: in vivo, read-out: Ct; summary of the method: as §3
[30] = Drug concentration in C3H/HeJ mouse exhibiting decrease in GUSB activity assessed as level of aglycone curcumin in serum at 100 mg/kg, ip measured after 20 mins by LC-MS analysis; assay type: ADME, organism-based; details: in vivo, read-out: Ct; summary of the method: as §3
[31] = Drug concentration in C3H/HeJ mouse exhibiting decrease in GUSB activity assessed as level of curcumin-glucuronide in bone marrow at 100 mg/kg, ip measured after 20 mins by LC-MS analysis; assay type: ADME, organism-based; details: in vivo, read-out: Ct; summary of the method: as §3
[32] = Drug concentration in C3H/HeJ mouse exhibiting decrease in GUSB activity assessed as level of aglycone curcumin in bone marrow at 100 mg/kg, ip measured after 20 mins by LC-MS analysis; assay type: ADME, organism-based; details: in vivo, read-out: Ct; summary of the method: as §3
[33] = Drug metabolism in mps/mps mutant mouse assessed as level of curcumin-glucuronide in serum at 100 mg/kg, ip measured after 20 mins by LC-MS analysis; assay type: ADME, organism-based; details: in vivo, read-out: Ct; summary of the method: as §3
[34] = Drug concentration in mps/mps mutant mouse assessed as level of aglycone curcumin in serum at 100 mg/kg, ip measured after 20 mins by LC-MS analysis; assay type: ADME, organism-based; details: in vivo, read-out: Ct; summary of the method: as §3
[35] = Drug concentration in mps/mps mutant mouse assessed as level of aglycone curcumin in bone marrow at 100 mg/kg, ip measured after 20 mins by LC-MS analysis; assay type: ADME, organism-based; details: in vivo, read-out: Ct; summary of the method: as §3

concentration [1]: 470 nM | concentration [2]: 1190 nM | t1/2 [5]: 264 min | t1/2 [6]: 468 min | Tmax [7]: 30 min | Tmax [8]: 30 min | Cmax [9]: 106000 nM | Cmax [10]: 5900 nM | AUC(0-t) at 48 h [11]: 487 µM·h | AUC(0-t) at 48 h [12]: 48 µM·h | AUC(0-inf) [13]: 488 µM·h | AUC(0-inf) [14]: 48.3 µM·h | Ratio [15]: 10 | Ratio [16]: 10 | Kp [17]: 3 | Drug metabolism [18]: Metabolite_Detected | Drug metabolism [19]: Metabolite_Detected | concentration [20]: 82700 nM | concentration [21]: 360 nM | concentration [22]: 170 nM | concentration [23]: 1140 nM | concentration [24]: 80000 nM | concentration [25]: 92700 nM | concentration [26]: 1300 nM | concentration [27]: 7200 nM | concentration [28]: 1900 nM | concentration [29]: 92100 nM | concentration [30]: 2800 nM | concentration [31]: 2700 nM | concentration [32]: 500 nM | concentration [33]: 151000 nM | concentration [34]: 22800 nM | concentration [35]: 400 nM
Structure (SMILES): COc1cc(/C=C/C(=O)CC(=O)/C=C/c2ccc(O)c(OC)c2)ccc1O [CURCUMIN]
IC50 [3]: 3000 nM | Activity [4]: Non-Toxic
